Results on 24 compounds are retold here after ChEMBL document CHEMBL4364240, “Tetracyclines as Inhibitors of Pre-microRNA Maturation: A Disconnection between RNA Binding and Inhibition” (ACS Med Chem Lett, 2019).

Each structure is given as a SMILES string. Calls of active or inactive are those of the source. The rule behind the calls is not given here.

The nature of assay [1]: Inhibition of biotinylated pre-let-7d microRNA (unknown origin) maturation preincubated for 15 mins followed by Pre-let-7d addition and measured after 5 hrs by cat-ELCCA. The essentials: (§1)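 Dose-response cat-ELCCA in which Dicer is in excess over the biotinylated pre-miRNA substrate to ensure adequate signal-to-background. IC50 values are derived from the inhibition curves and reported as 95% confidence intervals.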

Assay [2] addresses microRNA 21. As to the kind of experiment: Inhibition of Dicer mediated biotinylated pre-miRNA-21 (unknown origin) maturation preincubated for 15 mins followed by pre-miRNA-21 addition and measured after 5 hrs by cat-ELCCA. The class given is nucleic-acid assay. The essentials: as §1
For assay [3], the target named is microRNA 21. As to the kind of experiment: Binding affinity to biotinylated pre-miRNA-21 (unknown origin) by SPR analysis. It is filed as nucleic-acid assay.
The test system of assay [4] is microRNA 21. As to the kind of experiment: Inhibition of Dicer mediated 5'-biotinylated PEG linked pre-miRNA-21 (unknown origin) maturation. The class given is nucleic-acid assay.
Assay [5] has as its system microRNA 21. As to the kind of experiment: Inhibition of Dicer mediated biotinylated pre-miRNA-21 (unknown origin) maturation at 1 mM measured after 15 mins by cat-ELCCA relative to control. It is filed as nucleic-acid assay. The essentials: (§2)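 Single-point cat-ELCCA screen at 1.0 mM compound. Recombinant Dicer is used in excess over the pre-miRNA substrate to give enough signal-to-background. The read-out is percent inhibition of processing.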

A short description of assay [6]: Inhibition of biotinylated pre-let-7d (unknown origin) maturation at 1 mM preincubated for 15 mins followed by Pre-let-7d addition and measured after 5 hrs by cat-ELCCA. The essentials:
as §2

Assay [7] in a line: Binding affinity to biotinylated pre-let-7d microRNA (unknown origin) by SPR analysis. On the technique in general: Surface plasmon resonance follows binding to a sensor surface in real time, without labels.
Assay [8] relates to microRNA 21. As to the kind of experiment: […] miR-21 RNA in human HeLA cells transfected with pmir21 vector incubated for 48 hrs by Dual-Glo luciferase assay. The class given is cell-based.
The subject of assay [9] is microRNA 21. As to the kind of experiment: […] miR-21 RNA in human HeLA cells transfected with pmirGLO empty vector incubated for 48 hrs by Dual-Glo luciferase assay. The class given is cell-based.
Assay [10] has as its system microRNA 21. As to the kind of experiment: Inhibition of Dicer mediated biotinylated pre-miRNA-21 (unknown origin) maturation in presence of 1 to 3 mM MgCl2 preincubated for 15 mins followed by pre-miRNA-21 addition and measured after 5 hrs by cat-ELCCA. The class given is nucleic-acid assay.
The subject of another assay is Escherichia coli. As to the kind of experiment: Inhibition of Escherichia coli RNase 3 dsRBD assessed as inhibition of pre-miRNA-21 maturation incubated for 0.5 to 1 hr.
In assay [11] the test system is microRNA 21. As to the kind of experiment: Inhibition of Dicer mediated biotinylated pre-miRNA-21 (unknown origin) maturation in presence of 1;1 ratio of CaCl2 and MgCl2 preincubated for 15 mins followed by pre-miRNA-21 addition and measured after 5 hrs by cat-ELCCA. The class given is nucleic-acid assay.

`O=c1nc(/C=C/c2ccc(O)c(O)c2)oc2ccccc12`: the half-inhibitory concentration (IC50) (as a rule, the concentration that gives 50% inhibition) in [1] is “Not Active”; on microRNA 21 [2] it was 692 µM.
Take `COc1ccc(-c2cc(-c3cc(OC)ccc3O)[nH]n2)cc1`: the IC50 entry was “Not Active” in [1] and 148 µM against microRNA 21 [2].
For `Nc1ccc(-c2nc3cc(-c4nc5ccccc5o4)ccc3[nH]2)cc1`, in that order: “Not Active” and 229 µM.
In the same order, the values of `CN1c2ccccc2C(C)(C)C12C=Cc1cc(O)ccc1O2` (centres undefined) are “Not Active” and 15 µM.
In the case of `CN1CCN(c2ccc3nc(-c4ccc5nc(-c6ccc(O)cc6)[nH]c5c4)[nH]c3c2)CC1`, the Kd (in general, the equilibrium constant for the complex coming apart) at microRNA 21 [3] (read-out: Kd) lay within 0.1 to 0.7 µM.
For `Oc1ccc(-c2csc(Cc3c[nH]c4ccccc34)n2)cc1O`, the half-inhibitory concentration (IC50) entry in [1] is “Not Active”; against microRNA 21 [2] it was 398 µM.
Regarding `O=c1oc2c(-c3cccc(Cl)c3)cc(O)cc2s1`, the IC50 entry in assay [1] is “Not Active”; against microRNA 21 [2] it was 645 µM.
In the case of `CC(=O)Oc1cccc2c1C(=O)C1=C(O)[C@]3(OC(C)=O)C(=O)C(C(N)=O)=C(O)[C@@H](N(C)C)[C@@H]3[C@@H](OC(C)=O)[C@@H]1[C@]2(C)OC(C)=O`, the inhibition (usually the share of the control response that was lost under treatment) in the assay on microRNA 21 [4] is “Active”.
Regarding `CN(C)[C@@H]1C(O)=C(C(N)=O)C(=O)[C@@]2(O)C(O)=C3C(=O)c4c(O)ccc(Cl)c4[C@@H](O)[C@H]3C[C@@H]12`, in the assay on microRNA 21 [5], the inhibition lay in the range of 40 to 100%.
For the compound `CN(C)[C@H]1C(O)=C(C(N)=O)C(=O)[C@@]2(O)C(O)=C3C(=O)c4c(O)cccc4[C@@](C)(O)[C@H]3C[C@@H]12`, the inhibition with microRNA 21 [5] is 40 to 100%.
For `CN(C)c1cc(NC(=O)CNC(C)(C)C)c(O)c2c1C[C@H]1C[C@H]3[C@H](N(C)C)C(O)=C(C(N)=O)C(=O)[C@@]3(O)C(O)=C1C2=O`, in the assay on microRNA 21 [5], the inhibition is 40 to 100%.
On to `CN1CCN(c2ccc3[nH]c(-c4ccc5[nH]c(-c6ccc(O)cc6)nc5c4)nc3c2)CC1`, for which the inhibition result (with microRNA 21 [5]; in assay [6]) was “inactive” in each case.
`Cc1c2c(c(O)c3c(O)cccc13)C(=O)[C@]1(O)C(=O)C(C(N)=O)=C(O)[C@@H](N(C)C)[C@@H]1C2` had an inhibition in the assay with microRNA 21 [5] of 40 to 100%.
Turning to `CN(C)[C@@H]1C(O)=C(C(N)=O)C(=O)[C@@]2(O)C(O)=C3C(=O)c4c(O)ccc(Cl)c4[C@@](C)(O)[C@H]3C[C@@H]12` [CHLORTETRACYCLINE], the half-inhibitory concentration (IC50) is 237 to 307 µM in [1] (read-out: IC50) and 155 to 274 µM on microRNA 21 [2]. For the same compound, the inhibition in the assay on microRNA 21 [5] is 40 to 100%.
`C[C@H]1c2cccc(O)c2C(=O)C2=C(O)[C@]3(O)C(=O)C(C(N)=O)=C(O)[C@@H](N(C)C)[C@@H]3[C@@H](O)[C@@H]21` [DOXYCYCLINE]: the results for the IC50 (in assay [1] (read-out: IC50); against microRNA 21 [2]) were 433 to 1300 µM and 433 to 1410 µM, respectively. Also, the inhibition in the assay with microRNA 21 [5] was in the range of 40 to 100%.
In the case of `NC[C@@H]1O[C@H](O[C@H]2[C@@H](O)[C@H](O[C@@H]3[C@@H](O)[C@H](N)C[C@H](N)[C@H]3O[C@H]3O[C@H](CN)[C@@H](O)[C@H](O)[C@H]3N)O[C@@H]2CO)[C@H](N)[C@@H](O)[C@@H]1O` [FRAMYCETIN], the inhibition entry (in the assay on microRNA 21 [5]; in assay [6]) was “inactive” each time. Further, the dissociation constant Kd on microRNA 21 [3] (read-out: Kd) was in the range of 0.1 to 0.7 µM.
Regarding `NC(=O)C1=C(O)C[C@@H]2C[C@@H]3Cc4cccc(O)c4C(=O)C3=C(O)[C@]2(O)C1=O` [INCYCLINIDE], the Kd result (in assay [7]; in the assay with microRNA 21 [3]) was “Not Active” throughout. Besides, the inhibition entry (in [1]; with microRNA 21 [2]) was “Dose-dependent effect” throughout. Also, the IC50 fell in the range of 383 to 775 µM in assay [1] (read-out: IC50) and 358 to 469 µM on microRNA 21 [2].
As for `NC[C@H]1O[C@H](O[C@H]2[C@H](O)[C@@H](O[C@H]3O[C@H](CO)[C@@H](O)[C@H](N)[C@H]3O)[C@H](N)C[C@@H]2N)[C@H](O)[C@@H](O)[C@@H]1O` [KANAMYCIN], the inhibition entry (in the assay on microRNA 21 [5]; in assay [6]) was “inactive” in each case. For the same compound, the dissociation constant Kd at microRNA 21 [3] (read-out: Kd) was in the range of 0.1 to 0.7 µM.
Take `C=C1c2c(Cl)ccc(O)c2C(=O)C2=C(O)[C@]3(O)C(=O)C(C(N)=O)=C(O)[C@@H](N(C)C)[C@@H]3[C@@H](O)[C@H]12` [MECLOCYCLINE]: the Kd in assay [7] (read-out: Kd) turned out to be 5.8 µM; on microRNA 21 [3] (read-out: Kd) it was 2.1 µM. In addition, the figures for the 50% inhibitory concentration (IC50) (in assay [1] (read-out: IC50); on microRNA 21 [2]) were 80 to 240 µM and 62 to 196 µM, respectively. Moreover, the outcome in the assay with microRNA 21 [8] and in the assay on microRNA 21 [9] was inactive. This compound came in with an inhibition with microRNA 21 [5] of 40 to 100%.
For `C=C1c2cccc(O)c2C(=O)C2=C(O)[C@]3(O)C(=O)C(C(N)=O)=C(O)[C@@H](N(C)C)[C@@H]3[C@@H](O)[C@H]12` [METHACYCLINE], the equilibrium dissociation constant (Kd) in [7] (read-out: Kd) worked out at 17 µM; at microRNA 21 [3] (read-out: Kd), 9.9 µM. The half-inhibitory concentration (IC50) in [1] (read-out: IC50) fell in the range of 97 to 749 µM; at microRNA 21 [2], 56 to 437 µM. Moreover, the result in the assay with microRNA 21 [8] and with microRNA 21 [9] was inactive. The inhibition entry in the assay on microRNA 21 [10], in the assay with Escherichia coli and in the assay on microRNA 21 [11] was “Active” each time. Further, the inhibition in the assay on microRNA 21 [5] lay in the range of 40 to 100%.
Regarding `CN(C)c1ccc(O)c2c1C[C@H]1C[C@H]3[C@H](N(C)C)C(O)=C(C(N)=O)C(=O)[C@@]3(O)C(O)=C1C2=O` [MINOCYCLINE], the IC50 in [1] (read-out: IC50) lay within 437 to 744 µM; at microRNA 21 [2], 305 to 539 µM. Moreover, the inhibition with microRNA 21 [5] is 40 to 100%.
As for `CN(C)[C@@H]1C(O)=C(C(N)=O)C(=O)[C@@]2(O)C(O)=C3C(=O)c4c(O)cccc4[C@@](C)(O)[C@H]3[C@H](O)[C@@H]12` [OXYTETRACYCLINE], the 50% inhibitory concentration (IC50) in assay [1] (read-out: IC50) was in the range of 431 to 1020 µM; against microRNA 21 [2] it was 200 to 918 µM. This compound also yielded an inhibition with microRNA 21 [5] of 40 to 100%.
As to `CN[C@@H]1[C@H](O[C@H]2[C@H](O[C@H]3[C@H](O)[C@@H](O)[C@H](N=C(N)N)[C@@H](O)[C@@H]3N=C(N)N)O[C@@H](C)[C@]2(O)C=O)O[C@@H](CO)[C@H](O)[C@H]1O` [STREPTOMYCIN], the inhibition result (in the assay on microRNA 21 [5]; in [6]) was “inactive” throughout. Moreover, the dissociation constant (Kd) at microRNA 21 [3] (read-out: Kd) was 0.1 to 0.7 µM.
Regarding `CN(C)[C@@H]1C(O)=C(C(N)=O)C(=O)[C@@]2(O)C(O)=C3C(=O)c4c(O)cccc4[C@@](C)(O)[C@H]3C[C@@H]12` [TETRACYCLINE], the IC50 is 421 to 865 µM in assay [1] (read-out: IC50) and 434 to 1000 µM against microRNA 21 [2]. The result with microRNA 21 [8] and in the assay on microRNA 21 [9] was inactive. The compound further yielded an inhibition with microRNA 21 [5] of 40 to 100%.
